Measurements taken from ChEMBL document CHEMBL1126750, “Nonpeptide angiotensin II receptor antagonists. Synthesis and biological activity of benzimidazolecarboxylic acids” (J Med Chem, 1993).
pIC50: −log10 of the molar value.

Legend:
[1] = molecular target: T1, Type-1 angiotensin II receptor (Bos taurus, UniProt P25104); assay: Inhibition of specific binding of [125 I ] Angiotensin-II (0.2 nM) to bovine adrenal cortex; type: tissue-based
T1 sequence (P25104 whole entry): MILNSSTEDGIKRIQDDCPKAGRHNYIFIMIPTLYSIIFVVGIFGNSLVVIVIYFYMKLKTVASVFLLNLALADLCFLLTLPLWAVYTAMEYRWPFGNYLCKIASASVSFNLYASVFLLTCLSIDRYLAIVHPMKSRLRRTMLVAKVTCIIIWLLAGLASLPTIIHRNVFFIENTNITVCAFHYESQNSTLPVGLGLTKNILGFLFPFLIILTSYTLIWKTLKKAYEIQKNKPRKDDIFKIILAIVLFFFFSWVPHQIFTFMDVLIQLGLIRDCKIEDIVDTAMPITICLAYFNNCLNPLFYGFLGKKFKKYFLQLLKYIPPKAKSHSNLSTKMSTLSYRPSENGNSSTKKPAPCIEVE

[2] = tested on: Rattus norvegicus; assay: Percent inhibition of the Angiotensin-II (0.1micro g/kg, iv) induced pressor response after 7 hours of administration (1 mg/kg po) in rat; type: functional
Outline: (§1)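 Conscious male Sprague-Dawley rats dosed orally with test compound; pressor response to AII challenge (0.1 µg/kg iv) measured at 3 and 7 h after dosing and expressed as percent inhibition. Duplicate experiments, with n = 3 for some compounds; variation in % inhibition under 30%.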

[3] = molecular target: T2, Angiotensin II receptor (Rattus norvegicus) (UniProt P29089+P25095+P35351); assay: Percent inhibition of the Angiotensin-II (0.1ug/kg, iv) induced pressor response after 3 hours of administration (1 mg/kg po) in rats; type: functional, organism-based; outline: as §1
[4] = tested on: Rattus norvegicus; assay: Percent inhibition of the Angiotensin-II (0.1micro g/kg, iv) induced pressor response after 7 hours of administration (1 mg/kg po) in rats; type: functional; outline: as §1
[5] = molecular target: T2, Angiotensin II receptor (Rattus norvegicus); assay: Percent inhibition of the Angiotensin-II (0.1micro g/kg, iv) induced pressor response after 7 hours of administration (3 mg/kg po) in rats; type: functional, organism-based; outline: as §1
[6] = tested on: Rattus norvegicus; assay: Percent inhibition of the Angiotensin-II (0.1 micro g/kg, iv) induced pressor response after 3 hours of administration (3 mg/kg po) in rats; type: functional; outline: as §1
[7] = molecular target: T2, Angiotensin II receptor (Rattus norvegicus); assay: Percent inhibition of the Angiotensin-II (0.1ug/kg, iv) induced pressor response after 7 hours of administration (1 mg/kg po) in rats; type: functional, organism-based; outline: as §1
[8] = tested on: Rattus norvegicus; assay: Percent inhibition of the Angiotensin-II (0.1micro g/kg, iv) induced pressor response after 7 hours of administration (1 mg/kg po) in rats.; type: functional; outline: as §1
[9] = molecular target: T2, Angiotensin II receptor (Rattus norvegicus); assay: Percent inhibition of the Angiotensin-II (0.1ug/kg, iv) induced pressor response after 3 hours of administration (3 mg/kg po) in rats; type: functional, organism-based; outline: as §1
[10] = tested on: Rattus norvegicus; assay: Percent inhibition of the Angiotensin-II (0.1micro g/kg, iv) induced pressor response after 3 hours of administration (10 mg/kg po) in rats; type: functional; outline: as §1
[11] = tested on: Rattus norvegicus; assay: Percent inhibition of the Angiotensin-II (0.1micro g/kg, iv) induced pressor response after 7 hours of administration (10 mg/kg po) in rats; type: functional; outline: as §1
[12] = species: Oryctolagus cuniculus; assay: Concentration required for inhibition of Angiotensin-II induced rabbit aorta strips contraction; type: functional
Outline: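 Isolated rabbit aortic strips contracted with AII (10 nM); test compound inhibition measured from concentration-inhibition curves, n = 6-8; IC50 is the concentration halving the AII-induced contraction.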

[13] = tested on: Rattus norvegicus; assay: Percent inhibition of the Angiotensin-II (0.1 micro g/kg, iv) induced pressor response after 7 hours of administration (1 mg/kg po) in rats; type: functional; outline: as §1

Compound	pIC50 [1]	inhibition [3]	inhibition [5]	inhibition [7]	inhibition [9]	other results
CCc1nc2cccc(C(=O)O)c2n1Cc1ccc(-c2ccccc2-c2nn[nH]n2)cc1		79%	95%	62%		Inhibition [6]: 96%
CCOc1nc2cccc(C(=O)O)c2n1Cc1ccc(-c2ccccc2-c2nnn[nH]2)cc1	6.96	100%	100%	92%	100%	Inhibition [10]: 100%; Inhibition [11]: 100%; pIC50 [12]: 9.70
CCCCNc1nc2cccc(C(=O)O)c2n1Cc1ccc(-c2ccccc2-c2nn[nH]n2)cc1		38%	61%		52%	Inhibition [13]: 19%

Continued, in another order:

pIC50 [1]	inhibition [3]	inhibition [5]	inhibition [7]	inhibition [9]	Compound	other results
6.10	42%				CNCc1nc2cccc(C(=O)O)c2n1Cc1ccc(-c2ccccc2-c2nn[nH]n2)cc1	Inhibition [2]: 50%
	28%				CNc1nc2cccc(C(=O)O)c2n1Cc1ccc(-c2ccccc2-c2nn[nH]n2)cc1	Inhibition [4]: 49%
	81%	100%		100%	CCNc1nc2cccc(C(=O)O)c2n1Cc1ccc(-c2ccccc2-c2nn[nH]n2)cc1	Inhibition [8]: 85%
